Here are results for 48 molecules from ChEMBL document CHEMBL3112486, “Novel class of benzoic acid ester derivatives as potent PDE4 inhibitors for inhaled administration in the treatment of respiratory diseases” (J Med Chem, 2014).

Assay [1] concerns the target T1, Phosphodiesterase 4 (Homo sapiens, UniProt P27815+Q08499+Q07343+Q08493). The experiment in a line: Inhibition of PDE4 activity in human PBMC assessed as inhibition of LPS-induced TNFalpha release after 18 hrs by ELISA. An outline of the steps:
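Human PBMCs plated at 10^5 cells/well in RPMI 1640 without phenol red plus 10% FBS, at 37 °C, 5% CO2. Compound added at 10^-15 to 10^-6 M (final DMSO 0.2%), with E. coli LPS at 3 ng/mL final, for 18 h. TNFα in supernatant measured by paired-antibody ELISA. IC50 from four-parameter logistic nonlinear regression, reported with 95% confidence intervals.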
(ELISA stands for enzyme-linked immunosorbent assay.)

The target of assay [2] is T1, Phosphodiesterase 4. The experiment in a line: Inhibition of PDE4 isolated from human U937 cells assessed as […] by LANCE assay. Format: cell-free. To be noted: u-937. For orientation: Cyclic AMP is a second messenger, typically raised through Gs and lowered through Gi signalling.

Regarding `O=C(O[C@@H](Cc1c(Cl)c[n+]([O-])cc1Cl)c1ccc(OC(F)F)c(OCC2CC2)c1)c1ccc(C(=O)O)c(OCC2CC2)c1`, the IC50 at Phosphodiesterase 4 [1] is 300 pM; at Phosphodiesterase 4 [2] it was 50 pM. In the same order, the values of `CS(=O)(=O)Nc1ccc(C(=O)O[C@@H](Cc2c(Cl)c[n+]([O-])cc2Cl)c2ccc(OC(F)F)c(OCC3CC3)c2)c(OCC2CC2)c1` are 1960 pM and 260 pM. The matching figures for `CS(=O)(=O)Nc1ccc(C(=O)O[C@@H](Cc2c(Cl)c[n+]([O-])cc2Cl)c2ccc(OC(F)F)c(OCC3CC3)c2)cc1`: 130 pM and 50 pM. With `O=C(O[C@H](Cc1c(Cl)c[n+]([O-])cc1Cl)c1ccc(OC(F)F)c(OCC2CC2)c1)c1ccc(OC(F)F)c(OCC2CC2)c1`, at Phosphodiesterase 4 [2], the IC50 amounted to 2430 pM. As for `COc1cc(NS(C)(=O)=O)ccc1C(=O)O[C@@H](Cc1c(Cl)c[n+]([O-])cc1Cl)c1ccc(OC(F)F)c(OCC2CC2)c1`, the IC50 came out at 430 pM at Phosphodiesterase 4 [1] and 60 pM on Phosphodiesterase 4 [2]. The matching figures for `Cc1ccc(C(=O)O[C@@H](Cc2c(Cl)c[n+]([O-])cc2Cl)c2ccc(OC(F)F)c(OCC3CC3)c2)cc1NS(C)(=O)=O`: 960 pM and 30 pM. In the same order, the values of `[O-][n+]1cc(Cl)c(C[C@H](O)c2ccc(OC(F)F)c(OCC3CC3)c2)c(Cl)c1` are 479000 pM and 9440 pM.

In the case of `CS(=O)(=O)Nc1cc(OCC2CC2)cc(C(=O)O[C@@H](Cc2c(Cl)c[n+]([O-])cc2Cl)c2ccc(OC(F)F)c(OCC3CC3)c2)c1`, the concentration for half-maximal inhibition (IC50) on Phosphodiesterase 4 [1] amounted to 920 pM; at Phosphodiesterase 4 [2], 60 pM. Consider `CS(=O)(=O)Nc1cc(C(=O)O[C@@H](Cc2c(Cl)c[n+]([O-])cc2Cl)c2ccc(OC(F)F)c(OCC3CC3)c2)ccc1OCc1ccccc1`, for which the IC50 worked out at 530 pM on Phosphodiesterase 4 [1] and 320 pM on Phosphodiesterase 4 [2].

Consider `COc1ccc(C(=O)O[C@@H](Cc2c(Cl)c[n+]([O-])cc2Cl)c2ccc(OC(F)F)c(OCC3CC3)c2)cc1Oc1ccccc1`, for which the IC50 at Phosphodiesterase 4 [1] stood at 1360 pM; on Phosphodiesterase 4 [2], 210 pM. `COc1cc(C(=O)O[C@@H](Cc2c(Cl)c[n+]([O-])cc2Cl)c2ccc(OC(F)F)c(OCC3CC3)c2)ccc1NS(C)(=O)=O`: the IC50 turned out to be 380 pM on Phosphodiesterase 4 [1] and 60 pM at Phosphodiesterase 4 [2]. On to `COc1cccc(NS(C)(=O)=O)c1C(=O)O[C@@H](Cc1c(Cl)c[n+]([O-])cc1Cl)c1ccc(OC(F)F)c(OCC2CC2)c1`, for which the IC50 on Phosphodiesterase 4 [1] was above 60000 pM; on Phosphodiesterase 4 [2], 6830 pM.

For the molecule `O=C(O[C@@H](Cc1c(Cl)c[n+]([O-])cc1Cl)c1ccc(OC(F)F)c(OCC2CC2)c1)c1ccccc1`, the figures for the IC50 at Phosphodiesterase 4 [1] and at Phosphodiesterase 4 [2] were 1710 pM and 72 pM, respectively.

As to `CS(=O)(=O)Nc1ccc(C(=O)O[C@@H](Cc2c(Cl)c[n+]([O-])cc2Cl)c2ccc(OC(F)F)c(OCC3CC3)c2)cc1CO`, the IC50 on Phosphodiesterase 4 [1] is 1050 pM; at Phosphodiesterase 4 [2] it was 30 pM.

In the case of `O=C(O[C@@H](Cc1c(Cl)c[n+]([O-])cc1Cl)c1ccc(OC(F)F)c(OCC2CC2)c1)c1ccc([N+](=O)[O-])c(OCC2CC2)c1`, the IC50 at Phosphodiesterase 4 [1] stood at 690 pM; on Phosphodiesterase 4 [2], 210 pM. In the same order, the values of `COc1ccc(C(=O)O[C@@H](Cc2c(Cl)c[n+]([O-])cc2Cl)c2ccc(OC(F)F)c(OCC3CC3)c2)cc1NC(C)=O` are 670 pM and 80 pM. In the same order, the values of `N#Cc1ccc(C(=O)O[C@@H](Cc2c(Cl)c[n+]([O-])cc2Cl)c2ccc(OC(F)F)c(OCC3CC3)c2)cc1` are 2100 pM and 410 pM. The matching figures for `O=C(O[C@@H](Cc1c(Cl)c[n+]([O-])cc1Cl)c1ccc(OC(F)F)c(OCC2CC2)c1)c1ccc(OC(F)F)c(OCC2CC2)c1`: 1100 pM and 220 pM. Regarding `O=C(O[C@@H](Cc1c(Cl)c[n+]([O-])cc1Cl)c1ccc(OC(F)F)c(OCC2CC2)c1)c1ccc(C(F)(F)F)cc1`, the IC50 on Phosphodiesterase 4 [1] is 21000 pM; at Phosphodiesterase 4 [2] it was 200 pM. In the same order, the values of `CS(=O)(=O)Nc1ccc(OCC2CC2)c(C(=O)O[C@@H](Cc2c(Cl)c[n+]([O-])cc2Cl)c2ccc(OC(F)F)c(OCC3CC3)c2)c1` are 4900 pM and 400 pM.

For `CS(=O)(=O)Nc1cc(C(=O)O[C@@H](Cc2c(Cl)c[n+]([O-])cc2Cl)c2ccc(OC(F)F)c(OCC3CC3)c2)ccc1OCC1CC1`, the figures for the IC50 at Phosphodiesterase 4 [1] and on Phosphodiesterase 4 [2] were 120 pM and 130 pM, respectively. For `O=C(CCCc1ccccc1)OC(Cc1c(Cl)cncc1Cl)c1ccc(OC(F)F)c(OCC2CC2)c1` (racemic), on Phosphodiesterase 4 [2], the IC50 came out at 1340 pM. As to `COc1ccc(C(=O)O[C@@H](Cc2c(Cl)c[n+]([O-])cc2Cl)c2ccc(OC(F)F)c(OCC3CC3)c2)c(NS(C)(=O)=O)c1`, the IC50 is above 60000 pM at Phosphodiesterase 4 [1] and 730 pM at Phosphodiesterase 4 [2]. In the same order, the values of `CS(=O)(=O)Nc1cccc(C(=O)O[C@@H](Cc2c(Cl)c[n+]([O-])cc2Cl)c2ccc(OC(F)F)c(OCC3CC3)c2)c1OCC1CC1` are 1310 pM and 180 pM.

As for `COc1ccc(NS(C)(=O)=O)cc1C(=O)O[C@@H](Cc1c(Cl)c[n+]([O-])cc1Cl)c1ccc(OC(F)F)c(OCC2CC2)c1`, the results for the IC50 at Phosphodiesterase 4 [1] and on Phosphodiesterase 4 [2] were 890 pM and 40 pM, respectively. As for `COc1ccc(C(=O)O[C@@H](Cc2c(Cl)c[n+]([O-])cc2Cl)c2ccc(OC(F)F)c(OCC3CC3)c2)cc1`, the IC50 on Phosphodiesterase 4 [1] was 470 pM; on Phosphodiesterase 4 [2], 140 pM.

On to `O=C(O[C@@H](Cc1c(Cl)cncc1Cl)c1ccc(OC(F)F)c(OCC2CC2)c1)c1ccc(OC(F)F)c(OCC2CC2)c1`, for which the IC50 at Phosphodiesterase 4 [2] came to 1900 pM.

Turning to `COc1ccc(C(=O)O[C@@H](Cc2c(Cl)c[n+]([O-])cc2Cl)c2ccc(OC(F)F)c(OCC3CC3)c2)cc1OC(C)=O`, the IC50 at Phosphodiesterase 4 [1] was determined as 960 pM; at Phosphodiesterase 4 [2] it was 50 pM. The matching figures for `O=C(O[C@@H](Cc1c(Cl)c[n+]([O-])cc1Cl)c1ccc(OC(F)F)c(OCC2CC2)c1)c1ccc(NS(=O)(=O)C2CC2)c(OCC2CC2)c1`: 340 pM and 150 pM. As to `O=C(O[C@@H](Cc1c(Cl)c[n+]([O-])cc1Cl)c1ccc(OC(F)F)c(OCC2CC2)c1)c1ccc(Cl)cc1`, the IC50 on Phosphodiesterase 4 [1] is 1850 pM; at Phosphodiesterase 4 [2] it was 160 pM. The matching figures for `COc1ccc(C(=O)O[C@@H](Cc2c(Cl)c[n+]([O-])cc2Cl)c2ccc(OC(F)F)c(OCC3CC3)c2)cc1OC`: 120 pM and 70 pM.

For the molecule `CN(C)c1ccc(C(=O)O[C@@H](Cc2c(Cl)c[n+]([O-])cc2Cl)c2ccc(OC(F)F)c(OCC3CC3)c2)cc1OCC1CC1`, the IC50 on Phosphodiesterase 4 [1] is 630 pM; at Phosphodiesterase 4 [2], 310 pM. `O=C(O/C(=C\c1c(Cl)cncc1Cl)c1ccc(OC(F)F)c(OCC2CC2)c1)c1ccc(OC(F)F)c(OCC2CC2)c1`: the 50% inhibitory concentration (IC50) at Phosphodiesterase 4 [2] came out at 1180 pM. Regarding `COc1ccc(C(=O)O[C@@H](Cc2c(Cl)c[n+]([O-])cc2Cl)c2ccc(OC(F)F)c(OCC3CC3)c2)cc1O`, the IC50 stood at 750 pM on Phosphodiesterase 4 [1] and 80 pM at Phosphodiesterase 4 [2]. As for `CNS(=O)(=O)c1cc(C(=O)O[C@@H](Cc2c(Cl)c[n+]([O-])cc2Cl)c2ccc(OC(F)F)c(OCC3CC3)c2)ccc1OC`, the IC50 at Phosphodiesterase 4 [1] turned out to be 250 pM; at Phosphodiesterase 4 [2], 30 pM. In the same order, the values of `CC(=O)Nc1ccc(C(=O)O[C@@H](Cc2c(Cl)c[n+]([O-])cc2Cl)c2ccc(OC(F)F)c(OCC3CC3)c2)cc1OCC1CC1` are 210 pM and 240 pM. Take `CCCC(=O)OC(Cc1c(Cl)cncc1Cl)c1ccc(OC(F)F)c(OCC2CC2)c1` (racemic): the IC50 on Phosphodiesterase 4 [2] worked out at 1740 pM. Still for that read-out and setting: in the case of `O=C(OC(Cc1c(Cl)cncc1Cl)c1ccc(OC(F)F)c(OCC2CC2)c1)c1ccccc1` (racemic) it was 1140 pM. Take `CS(=O)(=O)Nc1ccc(C(=O)O[C@@H](Cc2c(Cl)c[n+]([O-])cc2Cl)c2ccc(OC(F)F)c(OCC3CC3)c2)cc1OCc1ccccc1`: the IC50 is 990 pM on Phosphodiesterase 4 [1] and 560 pM on Phosphodiesterase 4 [2]. The matching figures for `Nc1ccc(C(=O)O[C@@H](Cc2c(Cl)c[n+]([O-])cc2Cl)c2ccc(OC(F)F)c(OCC3CC3)c2)cc1OCC1CC1`: 110 pM and 90 pM. The matching figures for `COc1ccc(C(=O)O[C@@H](Cc2c(Cl)c[n+]([O-])cc2Cl)c2ccc(OC(F)F)c(OCC3CC3)c2)cc1S(=O)(=O)N(C)C`: 1850 pM and 30 pM. In the same order, the values of `COc1ccc(NS(C)(=O)=O)c(C(=O)O[C@@H](Cc2c(Cl)c[n+]([O-])cc2Cl)c2ccc(OC(F)F)c(OCC3CC3)c2)c1` are above 60000 pM and 400 pM. As to `O=C(O[C@@H](Cc1c(Cl)c[n+]([O-])cc1Cl)c1ccc(OC(F)F)c(OCC2CC2)c1)c1ccc(O)c(OCC2CC2)c1`, the IC50 is 850 pM at Phosphodiesterase 4 [1] and 40 pM at Phosphodiesterase 4 [2]. Take `COc1ccc(C(=O)O[C@@H](Cc2c(Cl)c[n+]([O-])cc2Cl)c2ccc(OC(F)F)c(OCC3CC3)c2)cc1OCC1CC1`: the IC50 on Phosphodiesterase 4 [1] was 40 pM; on Phosphodiesterase 4 [2], 50 pM. Regarding `O=C(O[C@H](Cc1c(Cl)cncc1Cl)c1ccc(OC(F)F)c(OCC2CC2)c1)c1ccc(OC(F)F)c(OCC2CC2)c1`, the IC50 at Phosphodiesterase 4 [2] came out at 44000 pM.

`COc1cc(NS(C)(=O)=O)cc(C(=O)O[C@@H](Cc2c(Cl)c[n+]([O-])cc2Cl)c2ccc(OC(F)F)c(OCC3CC3)c2)c1`: the half-inhibitory concentration (IC50) on Phosphodiesterase 4 [1] was found to be 130 pM; on Phosphodiesterase 4 [2], 170 pM.

For the molecule `O=C(Cc1ccccc1)OC(Cc1c(Cl)cncc1Cl)c1ccc(OC(F)F)c(OCC2CC2)c1` (racemic), at Phosphodiesterase 4 [2], the IC50 stood at 1060 pM. For the molecule `CC(=O)OC(Cc1c(Cl)cncc1Cl)c1ccc(OC(F)F)c(OCC2CC2)c1` (racemic), on Phosphodiesterase 4 [2], the IC50 was found to be 4090 pM.

In general, IC50 refers to the midpoint of a concentration-inhibition curve.
